Values after ≈ are worked out from the molar mass of the structure shown. Active and inactive are the calls of the source. The calls are words filed in the database; no cut-off is given here.

One data set relates to Bacillus cereus. The data set can be described thus: Antibacterial activity against Bacillus cereus ATCC 11778 after 24 hrs by broth microdilution method. It is filed as functional. The following applies: ATCC 11778, 24 h. In short, it runs like this: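 MIC by CLSI broth microdilution in cation-adjusted Mueller–Hinton broth, tubes. Compounds in H2O or DMF, diluted in PBS to 1000 μg/mL stocks, then serial 2-fold dilutions (final DMF 2.5%). Inoculum ~5×10^5 CFU/mL from TSA plates grown 35 °C 20 h. Incubation 35 °C 24 h; MIC = no visible growth vs control. Biological replicates.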
On the technique in general: Dilution methods test growth across graded concentrations, often in twofold steps.

Data set [1] has as its system Staphylococcus aureus. The data set can be described thus: Antibacterial activity against methicillin-sensitive Staphylococcus aureus ATCC 6538 after 24 hrs by broth microdilution method. The following applies: ATCC 6538, 24 h. It is filed as functional. In short, it runs like this: (§1)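 Broth microdilution per CLSI in cation-adjusted Mueller−Hinton broth, in tubes. Compounds dissolved in H2O or DMF, then diluted in PBS to 1000 μg/mL stocks. Serial 2-fold dilutions were made, with final DMF 2.5%. Organisms were grown on TSA at 35 °C for 20 h and adjusted to ~5× 10^5 CFU/mL. Tubes were incubated at 35 °C for 24 h. MIC was the lowest concentration with no visible growth versus control. Biological replicates.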

For data set [2], the system named is Staphylococcus aureus. The data set can be described thus: Induction of plasma membrane permeability in methicillin-resistant Staphylococcus aureus DM9808R assessed as increase in fluorescence intensity at 12.5 ug/ml measured every 1 sec for 50 mins by SYTOX green dye based fluorimetric assay. The format is functional. In short, it runs like this:
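Exponential-phase MRSA DM9808R grown on TSA, washed twice and resuspended in PBS (10 mM, pH 7) to OD600 0.2. Cells were loaded with 0.3 μM SYTOX Green in the dark until fluorescence stabilized. Test samples were then added (final DMF 0.5%). Fluorescence at ex 504/em 523 nm was recorded every 1 s for 50 min. Biological replicates.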

Data set [3] deals with Staphylococcus aureus. The data set can be described thus: Antibacterial activity against methicillin-sensitive Staphylococcus aureus ATCC 29213 after 24 hrs by broth microdilution method. It is filed as functional. The following applies: ATCC 29213, 24 h. The procedure, abridged:
as §1

In data set [4] the test system is Staphylococcus aureus. The data set can be described thus: Antibacterial activity against methicillin-resistant Staphylococcus aureus ATCC 700699 after 24 hrs by broth microdilution method. It is filed as functional. The following applies: ATCC 700699, 24 h. The procedure, abridged: as §1
Data set [5] deals with Lipid bilayer. The experiment in a line: Membrane permeabilization activity in DOPE/DOPG large unilamellar liposomes assessed as leakage of calcein at 1:4 compound to lipid ratio by fluorescence assay. In short, it runs like this: (§2)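 Calcein-loaded 100 nm LUVs of DOPE/DOPG (3:1, w/w), made by film hydration in 80 mM calcein, 100 mM NaCl, 50 mM HEPES, 0.3 mM EDTA, pH 7.4. Liposomes 50 μM, 0.5% DMF, room temperature. Read at ex 490/em 520 nm every 2 min for 30 cycles. % leakage normalized to 0.1% Triton X-100 (100%) and 0.5% DMF (0%). Biological replicates.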

Data set [6] relates to Staphylococcus aureus. The data set can be described thus: Bactericidal activity against methicillin-resistant Staphylococcus aureus DM21455 assessed as log reduction in bacterial count at 4 times MIC up to 30 mins by time kill assay. The format is functional. In short, it runs like this: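 Time-kill. Starting inoculum 10^5−10^6 CFU/mL, exposed to 0.5×, 1×, 2× and 4× MIC at 35 °C. Colonies were counted after 24 h at 35 °C and CFU/mL calculated. Biological replicates.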

In data set [7] the test system is Staphylococcus aureus. The data set can be described thus: Antibacterial activity against methicillin-resistant Staphylococcus aureus DM 21455 after 24 hrs by broth microdilution method. The format is functional. The following applies: DM 21455, 24 h. The procedure, abridged: as §1
Data set [8] is described as follows: Cytotoxicity in human Corneal fibroblasts assessed as LDH release at 30 uM after 24 hrs. The format is cell-based. The following applies: corneal fibroblast. The procedure, abridged: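 Human corneal fibroblasts are exposed to test samples for 24 h, and cytotoxicity is read as LDH leakage into the medium. Biological replicates.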
On the technique in general: LDH leaks from cells whose membrane has failed.

For data set [9], the system named is Staphylococcus aureus. The experiment in a line: Antibacterial activity against methicillin-sensitive Staphylococcus aureus DM4299 after 24 hrs by broth microdilution method. The following applies: DM4299, 24 h. It is filed as functional. In short, it runs like this:
as §1

For data set [10], the system named is Lipid bilayer. The experiment in a line: Membrane permeabilization activity in DOPE/DOPG large unilamellar liposomes assessed as leakage of calcein at 1:8 compound to lipid ratio by fluorescence assay. The procedure, abridged: as §2

By MIC is commonly meant the lowest concentration that inhibits growth of the organism. Read a low MIC as a more susceptible organism. For the molecule `COC(=O)[C@H](CCCNC(=N)N)NC(=O)COc1cc(O)c2c(=O)c(OCC(=O)N[C@@H](CCCNC(=N)N)C(=O)OC)c(-c3ccc(OC)cc3)oc2c1CC=C(C)C`, the MIC was 3.8 µM (≈ 3.13 µg/mL) against Bacillus cereus; 1.56 µg/mL (≈ 1.89 µM) against Staphylococcus aureus [1]; 3.13 µg/mL (≈ 3.79 µM) against Staphylococcus aureus [3]; 3.13 µg/mL (≈ 3.79 µM) against Staphylococcus aureus [4]; 1.9 µM (≈ 1.57 µg/mL) in the data set with Staphylococcus aureus [7]; 3.13 µg/mL (≈ 3.79 µM) with Staphylococcus aureus [9]. Besides, in the data set with Staphylococcus aureus [2], the outcome was Active. Besides, the Activity in the data set on Lipid bilayer [5] is 46%; in the data set on Staphylococcus aureus [6] it was 3 deltalog10CFU/ml; in data set [8] it was -2.3%; in the data set on Lipid bilayer [10] it was 53.5%.

These data come from ChEMBL document CHEMBL4011638, “Semisynthetic Flavone-Derived Antimicrobials with Therapeutic Potential against Methicillin-Resistant Staphylococcus aureus (MRSA)” (J Med Chem, 2017).
